These results are taken from ChEMBL document CHEMBL3120055, “HPLC-based activity profiling for GABAA receptor modulators in Adenocarpus cincinnatus” (J Nat Prod, 2014).

For assay [1], the species on record is Rattus norvegicus. Nature of the assay: Positive allosteric modulation of rat alpha1beta2gamma2S GABAA receptor expressed in Xenopus laevis oocytes assessed as potentiation of GABA-induced chloride current at 300 uM by two-microelectrode voltage clamp electrophysiology. The format is cell-based. Summed up: (§1)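 Rat α1β2γ2s cRNAs (1:1:10) were injected into collagenase-treated Xenopus oocytes, which were kept at 18 °C in ND96 and recorded on days 1–5. Two-electrode clamp was held at −70 mV in bath containing 90 mM NaCl and 5 mM HEPES, pH 7.4. Compound at 0.1–300 μM was co-applied with GABA EC5–10 by fast perfusion, with 1% DMSO final. Enhancement is I(GABA+Comp)/IGABA − 1, given as mean ± SE from four oocytes across three batches.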

For assay [2], the species on record is Rattus norvegicus. Briefly: Positive allosteric modulation of rat alpha1beta2gamma2S GABAA receptor expressed in Xenopus laevis oocytes assessed as potentiation of GABA-induced chloride current at 100 uM by two-microelectrode voltage clamp electrophysiology relative to control. The format is cell-based.
The species entered for assay [3] is Rattus norvegicus. Briefly: Positive allosteric modulation of rat alpha1beta2gamma2S GABAA receptor expressed in Xenopus laevis oocytes assessed as potentiation of GABA-induced chloride current by two-microelectrode voltage clamp electrophysiology relative to control. It counts as cell-based. Summed up:
as §1

A short description of assay [4]: Positive allosteric modulation of rat alpha1beta2gamma2S GABAA receptor expressed in Xenopus laevis oocytes assessed as potentiation of GABA-induced chloride current by two-microelectrode voltage clamp electrophysiology. The format is cell-based. An outline of the steps: as §1
The species named for assay [5] is Rattus norvegicus. Briefly: Agonist activity at rat alpha1beta2gamma2S GABAA receptor expressed in Xenopus laevis oocytes assessed as direct activation of chloride current in absence of GABA at 0.1 to 30 uM by two-microelectrode voltage clamp electrophysiology.
The species entered for assay [6] is Rattus norvegicus. Nature of the assay: Positive allosteric modulation of rat alpha1beta2gamma2S GABAA receptor expressed in Xenopus laevis oocytes assessed as potentiation of GABA-induced chloride current at 1 uM by two-microelectrode voltage clamp electrophysiology relative to control. The format is cell-based. An outline of the steps:
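Rat α1β2γ2s cRNAs (1:1:10) injected into collagenase-defolliculated oocytes, kept at 18 °C in ND96 with penicillin-streptomycin, and recorded on days 1–5. Test agent applied by fast perfusion with GABA EC5–10 in 1% DMSO final. Enhancement = I(GABA+Comp)/IGABA − 1.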

Calls of active or inactive are those of the source. The rule behind the calls is not given here.

For the compound `CC1(C)C=Cc2cc3c(cc2O1)O[C@H]1c2ccc(O)cc2OC[C@@H]31` [ISONEORAUTENOL], the outcome in the assay filed under Rattus norvegicus [1] and in the assay filed under Rattus norvegicus [5] was inactive. The %max in the assay listed under Rattus norvegicus [2] is 388%. The Emax (as a rule, the size of the effect at its maximum, as opposed to the concentration needed) in the assay listed under Rattus norvegicus [3] was found to be 771%. The EC50 – broadly, the concentration giving half of the maximal effect – in assay [4] is 40.7 µM. On to `O=C1c2ccc(O)cc2O[C@H](c2ccccc2)[C@H]1O`, for which, in the assay listed under Rattus norvegicus [2], the %max was 11.7%. Same read-out and setting: the value for `CC(C)=CCc1c(O)c(CCC(C)(C)O)cc2c1O[C@H](c1ccc(O)cc1)[C@@H](O)C2=O` was -26%; that for `Oc1ccc2c(c1)OC[C@H]1c3cc4ccoc4cc3O[C@@H]21` was 213%. In the case of `CC(C)=CCc1cc2c(cc1O)O[C@H]1c3ccc(O)c(O)c3OC[C@@H]21`, the result in the assay filed under Rattus norvegicus [1] and in the assay filed under Rattus norvegicus [5] was inactive. Moreover, the %max in the assay listed under Rattus norvegicus [2] worked out at 454%. Also, the Emax in the assay listed under Rattus norvegicus [3] came out at 491%. Moreover, the EC50 in assay [4] turned out to be 18.8 µM. For the compound `CC(C)=CCc1cc2c(cc1O)OCC(c1ccc(O)cc1O)C2=O` (stereo unspecified), in the assay listed under Rattus norvegicus [2], the %max worked out at 199%. Still for that read-out and setting: the value for `CC(C)=CCc1c(O)ccc2c(=O)c(-c3ccc(O)cc3)coc12` was 192%. Same read-out and setting: the value for `CC(C)=CCc1c(O)ccc2c1OCC(c1ccc(O)cc1O)C2=O` (stereo unspecified) was 361%. As to `CC(C)=CCc1c(O)ccc2c(=O)c(-c3ccc(O)cc3O)coc12`, the %max in the assay filed under Rattus norvegicus [2] came to 560%. For the same compound, in the assay listed under Rattus norvegicus [3], the maximum response (Emax) stood at 553%. In addition, the EC50 in assay [4] is 2.8 µM. Moreover, the result in the assay listed under Rattus norvegicus [5] was inactive. Turning to `CO/C(=C\c1ccccc1)C(=O)c1ccc(O)cc1O`, the %max in the assay filed under Rattus norvegicus [2] was found to be 228%.

As for `CO[C@H](Cc1ccccc1)C(=O)c1ccc(O)cc1O`, the %max in the assay listed under Rattus norvegicus [2] is 88.8%. Same read-out and setting: the value for `Oc1ccc2c(c1)OC[C@H]1c3cc4c(cc3O[C@@H]21)OCO4` was 238%.

For the compound `CC(C)=CCc1cc2c(c(CC=C(C)C)c1O)O[C@H](c1ccc(O)cc1)[C@@H](O)C2=O`, the %max in the assay filed under Rattus norvegicus [2] was found to be 287%. Consider `CC(C)(O)CCc1cc2c(cc1O)O[C@H]1c3ccc(O)cc3OC[C@@H]21`, for which the result in the assay filed under Rattus norvegicus [1] and in the assay listed under Rattus norvegicus [5] was inactive. The %max in the assay listed under Rattus norvegicus [2] was 489%. Also, the maximal response (Emax) in the assay listed under Rattus norvegicus [3] is 640%. Besides, the EC50 in assay [4] stood at 8.6 µM.

In the case of `CN1C(=O)CN=C(c2ccccc2)c2cc(Cl)ccc21`, in the assay filed under Rattus norvegicus [6], the Activity worked out at 231%. For `CC(C)=CCc1c(O)ccc2c1O[C@H](c1ccc(O)cc1)[C@@H](O)C2=O`, the %max in the assay filed under Rattus norvegicus [2] was 272%.
